The values that follow come from article PMC8162271 (Chemical Science, 2020).

Data set [1] in a line: Trolox equivalent antioxidant capacity. To be noted: TEAC assay, result in words. A digest of the protocol: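 Radical quenching was measured with the cationic radical of 2,2′-azino-bis(3-ethylbenzthiazoline-6-sulphonic acid) as substrate, in EtOH at 25 °C. Absorbance was read at 734 nm, and capacity is expressed relative to the vitamin E analog Trolox as Trolox equivalents.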

The target in data set [2] is Electrophorus electricus AChE (eeAChE) (Electrophorus electricus, UniProt O42275). The data set can be described thus: AChE activity assay. It counts as biochemical. To be noted: for inhibition of the activity of AChE: eeAChE, result in words; for IC50: AChE IC50, eeAChE, fluorometric assay.
The target of another data set is metal-free Aβ42 (Homo sapiens, UniProt P05067). Put plainly: Aβ42 aggregation inhibition experiments. It counts as biochemical. To be noted: [Aβ42] 25 μM, [flavonoid] 50 μM, pH 7.4, 37 °C, 24 h. A digest of the protocol: (§1)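 Freshly prepared Aβ42 (25 μM), metal-free or with ZnCl2 (25 μM), incubated with test compound (50 μM) at pH 7.4, 37 °C, for 24 h with constant agitation. Species sizes were resolved by gel/Western blot probed with anti-Aβ antibody 6E10. Band intensities were quantified and normalized to the matching untreated control (ISample/IControl). Aggregate morphology was imaged by TEM.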

The target in a further data set is Cu(II)–Aβ42 (Homo sapiens, UniProt P05067). The data set can be described thus: Aβ42 aggregation inhibition experiments. It counts as biochemical. To be noted: 24 h; for MW distribution of Aβ42 species by gel/Western blot: [Aβ42] 25 μM, [CuCl2] 25 μM, [flavonoid] 50 μM, pH 6.6, 37 °C; for morphology of Aβ42 aggregates by TEM: Cu(II)–Aβ42, [flavonoid] 50 μM.
For the next data set, the target named is Zn(II)–Aβ42 (Homo sapiens, UniProt P05067). Put plainly: Aβ42 aggregation inhibition experiments. To be noted: 24 h; for MW distribution of Aβ42 species by gel/Western blot: [Aβ42] 25 μM, [ZnCl2] 25 μM, [flavonoid] 50 μM, pH 7.4, 37 °C; for morphology of Aβ42 aggregates by TEM: Zn(II)–Aβ42, [flavonoid] 50 μM. The data set is classed as biochemical. A digest of the protocol: as §1

Data set [3] addresses preformed metal-free Aβ42 aggregates (Homo sapiens, UniProt P05067). The data set can be described thus: Aβ42 disaggregation experiments. To be noted: preformed aggregates (24 h) then [flavonoid] 50 μM 24 h, pH 7.4. The data set is classed as biochemical. A digest of the protocol: (§2)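 Aβ42 (25 μM), with or without metal ions, was pre-incubated for 24 h to form aggregates, then exposed to test compound for a further 24 h. Species sizes were analysed by gel/Western blot with anti-Aβ antibody 6E10. Band intensities were quantified as a ratio to the matching control (ISample/IControl). Morphology was examined by TEM.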

Data set [4] deals with preformed Cu(II)–Aβ42 aggregates (Homo sapiens, UniProt P05067). The data set can be described thus: Aβ42 disaggregation experiments. The data set is classed as biochemical. A digest of the protocol:
as §2

A further data set can be described thus: Interaction with Cu. To be noted: UV-Vis; indicative of oxidation. It counts as physicochemical. A digest of the protocol: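 UV-Vis absorption spectra of test compound (25 μM) recorded with CuCl2 at 0, 12.5, 25, 50 and 125 μM. Medium was 20 mM HEPES, pH 6.6, 150 mM NaCl, or EtOH for some compounds. Additional spectra were taken after adding 0.5, 1 and 2 equiv of CuCl2.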

The target in data set [5] is preformed Zn(II)–Aβ42 aggregates (Homo sapiens, UniProt P05067). The data set can be described thus: Aβ42 disaggregation experiments. It counts as biochemical. A digest of the protocol:
as §2

Sequence of Zn(II)–Aβ42 (P05067 672-713): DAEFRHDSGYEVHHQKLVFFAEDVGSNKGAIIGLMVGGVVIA
Sequence of preformed Cu(II)–Aβ42 aggregates (P05067 672-713): as above
Sequence of Cu(II)–Aβ42 (P05067 672-713): as above
Sequence of metal-free Aβ42 (P05067 672-713): as above
Sequence of preformed metal-free Aβ42 aggregates (P05067 672-713): as above
Sequence of Electrophorus electricus AChE (eeAChE) (O42275 24-633): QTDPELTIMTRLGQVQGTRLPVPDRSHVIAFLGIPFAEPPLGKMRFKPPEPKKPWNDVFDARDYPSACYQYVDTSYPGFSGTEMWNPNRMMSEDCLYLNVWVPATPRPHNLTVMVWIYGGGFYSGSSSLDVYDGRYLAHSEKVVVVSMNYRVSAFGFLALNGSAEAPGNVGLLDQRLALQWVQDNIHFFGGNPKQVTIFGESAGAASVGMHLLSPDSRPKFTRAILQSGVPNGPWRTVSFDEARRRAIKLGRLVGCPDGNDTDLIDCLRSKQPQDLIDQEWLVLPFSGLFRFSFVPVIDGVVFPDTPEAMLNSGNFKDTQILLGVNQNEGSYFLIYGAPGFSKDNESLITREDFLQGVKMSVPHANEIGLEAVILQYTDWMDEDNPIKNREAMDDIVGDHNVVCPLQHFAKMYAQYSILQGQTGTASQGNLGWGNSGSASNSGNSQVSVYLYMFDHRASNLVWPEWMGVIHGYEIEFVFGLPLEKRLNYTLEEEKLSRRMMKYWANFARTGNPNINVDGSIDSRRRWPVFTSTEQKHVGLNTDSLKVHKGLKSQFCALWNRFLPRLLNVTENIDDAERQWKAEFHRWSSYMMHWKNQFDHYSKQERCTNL
Sequence of preformed Zn(II)–Aβ42 aggregates (P05067 672-713): as the sequence (P05067 672-713) above

Regarding `O=c1cc(-c2ccc(O)cc2)oc2cc(O)cc(O)c12` [Api, Apigenin], the “radical scavenging activity, compared to Trolox” value in data set [1] is on record as “negligible”. Moreover, the “inhibition of the activity of AChE” value in [2] is on record as “not inhibited”. Besides, the “MW distribution of Aβ42 species by gel/Western blot” value at metal-free Aβ42 was “did not exhibit significant reactivity”; on Cu(II)–Aβ42, “did not exhibit significant reactivity”; on Zn(II)–Aβ42, “did not exhibit significant reactivity”; in [3], “did not exhibit notable reactivity”.

Take `O=c1cc(-c2ccccc2)oc2cc(O)cc(O)c12` [Chr, chrysin]: in data set [1], the “radical scavenging activity, compared to Trolox” value is “negligible”. Moreover, in data set [2], the “inhibition of the activity of AChE” value is “not inhibited”. Moreover, the “MW distribution of Aβ42 species by gel/Western blot” value is on record as “did not exhibit significant reactivity” at metal-free Aβ42, “did not exhibit significant reactivity” at Cu(II)–Aβ42, “did not exhibit significant reactivity” on Zn(II)–Aβ42 and “did not exhibit notable reactivity” in data set [3].

For `O=c1c(O)c(-c2ccccc2)oc2cccc(O)c12` [DHF, 3,5-dihydroxyflavone], in [2], the IC50 (in general, the midpoint of a concentration-inhibition curve) was > 2 µM. Further, the “MW distribution of Aβ42 species by gel/Western blot” value at metal-free Aβ42 was “did not exhibit significant reactivity”; on Cu(II)–Aβ42, “did not exhibit significant reactivity”; on Zn(II)–Aβ42, “did not exhibit significant reactivity”; in data set [3], “did not exhibit notable reactivity”.

Regarding `O=c1c(-c2ccccc2)coc2cc(O)cc(O)c12` [DHIF, 5,7-dihydroxyisoflavone], the “radical scavenging activity, compared to Trolox” value in [1] is “negligible”. The “MW distribution of Aβ42 species by gel/Western blot” value is given as “did not exhibit significant reactivity” at metal-free Aβ42, “did not exhibit significant reactivity” on Cu(II)–Aβ42, “did not exhibit significant reactivity” at Zn(II)–Aβ42 and “did not exhibit notable reactivity” in data set [3].

For `O=c1c(O)c(-c2ccccc2)oc2cc(O)cc(O)c12` [Gal, galangin], the “MW distribution of Aβ42 species by gel/Western blot” value was “did not exhibit significant reactivity” at metal-free Aβ42, “did not exhibit significant reactivity” on Cu(II)–Aβ42, “did not exhibit significant reactivity” at Zn(II)–Aβ42 and “did not exhibit notable reactivity” in data set [3]. Moreover, the “morphology of Aβ42 aggregates by TEM” value at Cu(II)–Aβ42 is listed as “did not significantly alter the morphologies”; at Zn(II)–Aβ42, “fibrillar aggregates similar to those from the compound-free Zn(II)–Aβ42 sample”.

In the case of `O=c1c(-c2ccc(O)cc2)coc2cc(O)cc(O)c12` [Gen, genistein], the “MW distribution of Aβ42 species by gel/Western blot” value is “did not exhibit significant reactivity” at metal-free Aβ42, “did not exhibit significant reactivity” on Cu(II)–Aβ42, “did not exhibit significant reactivity” at Zn(II)–Aβ42 and “did not exhibit notable reactivity” in data set [3].

For the compound `O=c1cc(-c2ccccc2)oc2cccc(O)c12` [HF, 5-hydroxyflavone], in data set [1], the “radical scavenging activity, compared to Trolox” value is “negligible”. Also, the IC50 in [2] was > 2 µM. Also, in data set [2], the “inhibition of the activity of AChE” value is “not inhibited”. The “MW distribution of Aβ42 species by gel/Western blot” value is given as “did not exhibit significant reactivity” at metal-free Aβ42, “did not exhibit significant reactivity” on Cu(II)–Aβ42, “did not exhibit significant reactivity” at Zn(II)–Aβ42 and “did not exhibit notable reactivity” in data set [3]. The “morphology of Aβ42 aggregates by TEM” value at Cu(II)–Aβ42 was “did not significantly alter the morphologies”; on Zn(II)–Aβ42, “fibrillar aggregates similar to those from the compound-free Zn(II)–Aβ42 sample”.

For `O=c1c(-c2ccccc2)coc2cccc(O)c12` [HIF, 5-hydroxyisoflavone], the “radical scavenging activity, compared to Trolox” value in [1] is listed as “negligible”. The “inhibition of the activity of AChE” value in data set [2] was “not inhibited”. Besides, the “MW distribution of Aβ42 species by gel/Western blot” value on metal-free Aβ42 is on record as “did not exhibit significant reactivity”; at Cu(II)–Aβ42, “did not exhibit significant reactivity”; on Zn(II)–Aβ42, “did not exhibit significant reactivity”; in data set [3], “did not exhibit notable reactivity”.

For `O=c1c(O)c(-c2ccc(O)cc2)oc2cc(O)cc(O)c12` [Kae, kaempferol], the “MW distribution of Aβ42 species by gel/Western blot” value at metal-free Aβ42 is on record as “did not significantly influence”; on Cu(II)–Aβ42, “increased the signal in the range of ca. 7–50 kDa”; on Zn(II)–Aβ42, “did not significantly influence”; in [3], “did not impact”. In addition, the “morphology of Aβ42 aggregates by TEM” value at Cu(II)–Aβ42 is recorded as “amorphous assemblies distinct from native Aβ42 fibrils”; on Zn(II)–Aβ42, “fibrillar aggregates similar to those from the compound-free Zn(II)–Aβ42 sample”. In addition, the “morphology of preformed aggregates by TEM” value in data set [4] is “a mixture of amorphous aggregates and thinner chopped fibrils”. In the data set “Interaction with Cu”, the “absorption band at ca. 400–440 nm at greater Cu(II) concentrations” value is recorded as “diminished”.

`O=c1cc(-c2ccc(O)c(O)c2)oc2cc(O)cc(O)c12` [Lut, luteolin]: the “MW distribution of Aβ42 species by gel/Western blot” value at metal-free Aβ42 is “minor change”; on Cu(II)–Aβ42, “increased the signal in the range of ca. 7–50 kDa”; on Zn(II)–Aβ42, “altered the aggregation of Zn(II)–Aβ42, resulting in diverse MW distributions from ca. 15 to 50 kDa”; in [3] it was “did not impact”. Besides, the “morphology of Aβ42 aggregates by TEM” value on Cu(II)–Aβ42 was “decreased the degree of branching in the fibrils”; at Zn(II)–Aβ42 it was “thinner chopped fibrils”. In addition, in data set [4], the “morphology of preformed aggregates by TEM” value was “a mixture of amorphous aggregates and thinner chopped fibrils”.

Take `O=c1c(-c2ccc(O)c(O)c2)coc2cc(O)cc(O)c12` [Oro, orobol]: the “MW distribution of Aβ42 species by gel/Western blot” value was “minor change” on metal-free Aβ42; “significantly decreased the band intensity of the entire range (7–270 kDa)” on Cu(II)–Aβ42; “altered the aggregation of Zn(II)–Aβ42, resulting in diverse MW distributions from ca. 15 to 50 kDa” at Zn(II)–Aβ42; “very mildly varied the MW distribution” in [3]. In addition, the “morphology of Aβ42 aggregates by TEM” value at Cu(II)–Aβ42 is “thinner and shorter aggregates”; at Zn(II)–Aβ42, “thinner chopped fibrils”. For the same compound, the “morphology of preformed aggregates by TEM” value was “a mixture of amorphous aggregates and thinner chopped fibrils” in data set [4]; “shorter fibrils” in data set [5].

Turning to `O=c1c(O)c(-c2ccc(O)c(O)c2)oc2cc(O)cc(O)c12` [Que, Quercetin], the “MW distribution of Aβ42 species by gel/Western blot” value on metal-free Aβ42 is on record as “minor change”; at Cu(II)–Aβ42 it was “increased the smearing band intensity at ca. 7–270 kDa”; on Zn(II)–Aβ42, “altered the aggregation of Zn(II)–Aβ42, resulting in diverse MW distributions from ca. 15 to 50 kDa”; in [3] it was “very mildly varied the MW distribution”. Further, the “morphology of Aβ42 aggregates by TEM” value at Cu(II)–Aβ42 was “significantly shorter fibrillar aggregates”; at Zn(II)–Aβ42, “thinner chopped fibrils”. The “morphology of preformed aggregates by TEM” value in [4] is “a mixture of amorphous aggregates and thinner chopped fibrils”; in data set [5] it was “shorter fibrils”. For the same compound, the “absorption band at ca. 400–440 nm at greater Cu(II) concentrations” value in the data set “Interaction with Cu” is listed as “diminished”.
